Laboratory results as given in paper PMC11210309 (Science Advances, 2021).

What was measured:
[1] = test system: hIECs; experiment: qPCR of intestinal marker genes in compound-treated hIECs; type: cell-based, human; details: compound-treated hIECs in 2D culture (Fig. 1C)
[2] = test system: β-catenin; experiment: Western blot of β-catenin during hIEC differentiation; type: cell-based, human; details: differentiation of hIEC progenitors, 2 μM Wnt-C59 (Fig. 1F)
How it was run: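 hIEC progenitors are kept on 1% Matrigel in DMEM/F12 with EGF, R-spondin1 and insulin. They are seeded at 1.34 × 10^5 cells/cm2 on 1% Matrigel-coated Transwell inserts with 10 μM Y-27632 until near confluence. They are then switched to DMEM/F12 with EGF (100 ng/ml), 2 μM Wnt-C59, 1 mM VPA, 2% FBS, 2% B27, 1% N2, 2 mM l-glutamine, 1% NEAA and 15 mM Hepes.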

[3] = test system: Notch signaling; experiment: Western blot of cleaved NOTCH1 and HES1 during hIEC differentiation; type: cell-based, human; details: single treatment with VPA, 1 mM (Fig. 1F)
[4] = Apical-to-basolateral permeability; details: human
[5] = Apical-to-basolateral permeability; details: human, Caco-2

Papp A→B at 2 h [4] | Papp A→B at 2 h [5] | Molecule | further results
13.8 ± 0.74 ×10⁻⁶ cm/s | 35.5 ± 1 ×10⁻⁶ cm/s | COCCc1ccc(OCC(O)CNC(C)C)cc1 (centres unmarked) [metoprolol] | 
11.6 ± 0.92 ×10⁻⁶ cm/s | 1.16 ± 0.09 ×10⁻⁶ cm/s | CNC(=C[N+](=O)[O-])NCCSCc1ccc(CN(C)C)o1 [ranitidine] | 
13.1 ± 1.25 ×10⁻⁶ cm/s | 29.1 ± 0.97 ×10⁻⁶ cm/s | CC(C)NCC(O)COc1cccc2ccccc12 (centres unmarked) [propranolol] | 
4.95 ± 0.14 ×10⁻⁶ cm/s | < 0.3 ×10⁻⁶ cm/s | CC[C@H]1OC(=O)[C@H](C)[C@@H](O[C@H]2C[C@@](C)(OC)[C@@H](O)[C@H](C)O2)[C@H](C)[C@@H](O[C@@H]2O[C@H](C)C[C@H](N(C)C)[C@H]2O)[C@](C)(O)C[C@@H](C)C(=O)[C@H](C)[C@@H](O)[C@]1(C)O [erythromycin] | 
12.5 ± 2.65 ×10⁻⁶ cm/s | 36.4 ± 1.13 ×10⁻⁶ cm/s | O=C(O)Cc1ccccc1Nc1c(Cl)cccc1Cl [diclofenac] | 

More lines, now with the values behind:

Molecule | Papp A→B at 2 h [4] | Papp A→B at 2 h [5] | further results
Insulin: acts in the intestinal epithelium via the insulin receptor; component of hIEC medium 1 |  |  | Differentiation into absorptive cells (VIL1 and ANPEP expression) [1]: specifically increased
Cc1cc(-c2ccc(CC(=O)Nc3ccc(-c4cccnc4)cc3)cc2)ccn1 [WNT C-59] |  |  | Expression of β-catenin [2]: specifically inhibited
CCCC(CCC)C(=O)O [VPA, valproic acid] |  |  | Notch signaling (cleaved NOTCH1 and HES1) [3]: notable enhancement
R-spondin 1: an agonist of Wnt signaling (protein, UniProt Q2MKA7 21-263, looked up) R-spondin-1: SRGIKGKRQRRISAEGSQACAKGCELCSEVNGCLKCSPKLFILLERNDIRQVGVCLPSCPPGYFDARNPDMNKCIKCKIEHCEACFSHNFCTKCKEGLYLHKGRCYPACPEGSSAANGTMECSSPAQCEMSEWSPWGPCSKKQQLCGFRRGSEERTRRVLHAPVGDHAACSDTKETRRCTVRRVPCPEGQKRRKGGQGRRENANRNLARKESKEAGAGSRRRKGQQQQQQQGTVGPLTSAGPA |  |  | Expression of markers of major intestinal cell types (ISCs, enterocytes, secretory lineage cells) [1]: induced
